Experimental data published in ChEMBL document CHEMBL3580559, “Antimalarial 5,6-Dihydro-α-pyrones from Cryptocarya rigidifolia: Related Bicyclic Tetrahydro-α-Pyrones Are Artifacts1” (J Nat Prod, 2015).

Experiments:
Plasmodium falciparum = experiment: Antimalarial activity against chloroquine/mefloquine-resistant Plasmodium falciparum Dd2 incubated for 72 hrs by SYBR green I-based fluorescence assay; format: functional, organism-based; conditions: Dd2, 72 h
Summary of the method: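 Parasite growth of P. falciparum Dd2 (chloroquine/mefloquine-resistant) measured after 72 h compound treatment with the SYBR green I-based fluorescence assay; artemisinin run as positive control; IC50 values reported.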

A2780 = experiment: Antiproliferative activity against human A2780 cells assessed as inhibition of cell growth incubated for 2 days by alamar blue assay; format: cell-based; conditions: A2780, 48 h

## CCCCCC/C=C\CCCCCCC[C@@H](O)C[C@H]1CC=CC(=O)O1
Plasmodium falciparum
  IC50: 5.5 µM
A2780
  IC50: 8.6 µM

## CCCCCCCCCCCCCCC[C@@H](O)C[C@H](O)C[C@H]1CC=CC(=O)O1
Plasmodium falciparum
  IC50: 5.8 µM
A2780
  IC50: > 10 µM

## CCCCCCCCCCCCCCC[C@@H](O)C[C@H]1C[C@H]2C[C@H](CC(=O)O2)O1
Plasmodium falciparum
  IC50: > 10 µM
A2780
  IC50: > 10 µM

## CCCCCCCCCCC/C=C\CCCCCCCC1C[C@H]2C[C@H](CC(=O)O2)O1 (stereo partly drawn)
Plasmodium falciparum
  IC50: 6 µM
A2780
  IC50: > 10 µM

## C[C@@H]1CC[C@H]2[C@@H](C)C(=O)O[C@@H]3O[C@@]4(C)CC[C@@H]1[C@]32OO4 [ARTEMISININ]
Plasmodium falciparum
  IC50: 0.007 µM

## CCCCCCCC/C=C\CCCCCCC[C@H](O)C[C@H]1CC=CC(=O)O1
Plasmodium falciparum
  IC50: 7.4 µM
A2780
  IC50: > 10 µM

## CCCCCCCCCCCCC(O)CC1C[C@H]2C[C@H](CC(=O)O2)O1 (stereo partly drawn)
Plasmodium falciparum
  IC50: > 10 µM
A2780
  IC50: > 10 µM

## CCCCCC/C=C\CCCCCCC[C@@H]1C[C@H]2C[C@H](CC(=O)O2)O1
Plasmodium falciparum
  IC50: > 10 µM
A2780
  IC50: > 10 µM

## CCCCCCCC(O)CCCCCCC/C=C/[C@H](O)C[C@H]1CC=CC(=O)O1 (stereo partly drawn)
Plasmodium falciparum
  IC50: 9 µM
A2780
  IC50: > 10 µM

## CCCCCCCC(O)CCCCCCC/C=C/[C@H]1C[C@H]2C[C@H](CC(=O)O2)O1 (stereo partly drawn)
Plasmodium falciparum
  IC50: > 10 µM
A2780
  IC50: > 10 µM

## CCCCCCCC/C=C\CCCCCC(O)CC1C[C@H]2C[C@H](CC(=O)O2)O1 (stereo partly drawn)
Plasmodium falciparum
  IC50: 4 µM
A2780
  IC50: > 10 µM

## CCCCCCCCCCCCC[C@@H](O)C[C@H]1CC=CC(=O)O1
Plasmodium falciparum
  IC50: 9.2 µM
A2780
  IC50: > 10 µM
